Active and inactive are the calls of the source. The rule behind the calls is not given here.
Columns and labels:
[1] = target: T1, Catechol O-methyltransferase (Rattus norvegicus) (UniProt P22734); experiment: Ability to inhibit Catechol O-methyltransferase from rat liver. kinetic inhibition Kis constant was reported
T1 sequence (whole entry): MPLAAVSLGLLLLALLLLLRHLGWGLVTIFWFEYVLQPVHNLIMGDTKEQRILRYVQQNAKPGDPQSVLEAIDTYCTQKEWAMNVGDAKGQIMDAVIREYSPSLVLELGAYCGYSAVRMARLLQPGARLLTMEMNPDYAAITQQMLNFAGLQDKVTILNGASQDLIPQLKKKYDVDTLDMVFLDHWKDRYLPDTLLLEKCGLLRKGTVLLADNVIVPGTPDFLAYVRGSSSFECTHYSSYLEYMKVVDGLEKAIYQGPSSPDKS
Outline: (§1)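 COMT purified from male Sprague–Dawley rat liver (180–200 g) through the calcium phosphate step, then reactivated before use by 40 min preincubation at 37 °C in pH 7.6 phosphate buffer with 4 mM DTT. Radiochemical assay: 3,4-dihydroxybenzoic acid variable (0.02–0.20 mM), SAM 0.2 mM plus 0.05 μCi SAM-¹⁴CH₃, Mg²⁺ 1 mM, DTT 4 mM, 100 mM phosphate pH 7.6. Inhibition pattern and Kis/Kii taken from double-reciprocal plots.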

[2] = target: T1, Catechol O-methyltransferase (Rattus norvegicus); experiment: Ability to inhibit Catechol O-methyltransferase from rat liver. kinetic inhibition Kii constant was reported; outline: as §1
[3] = target: T1, Catechol O-methyltransferase (Rattus norvegicus); experiment: Ability to inhibit Catechol O-methyltransferase from rat liver at a concentration of 1 mM. Inhibition pattern was reported; Noncompetitive kinetics; outline: as §1
[4] = target: T1, Catechol O-methyltransferase (Rattus norvegicus); experiment: Ability to inhibit Catechol O-methyltransferase from rat liver at a concentration of 1 mM. Inhibition pattern was reported; No inhibitory activity; outline: as §1
[5] = target: T1, Catechol O-methyltransferase (Rattus norvegicus); experiment: Ability to inhibit Catechol O-methyltransferase from rat liver at a concentration of 1 mM. Inhibition pattern was reported; Competitive kinetics; outline: as §1
[6] = target: T1, Catechol O-methyltransferase (Rattus norvegicus); experiment: Ability to inhibit Catechol O-methyltransferase. Following kinetic inhibition constants Kii was reported; outline: as §1
[7] = target: T1, Catechol O-methyltransferase (Rattus norvegicus); experiment: Ability to inhibit Catechol O-methyltransferase. Following kinetic inhibition constants Kis was reported; outline: as §1
[8] = target: T1, Catechol O-methyltransferase (Rattus norvegicus); experiment: Ability to inhibit Catechol O-methyltransferase kinetic inhibition Kis constant was reported.; outline: as §1
[9] = target: T1, Catechol O-methyltransferase (Rattus norvegicus); experiment: Ability to inhibit Catechol O-methyltransferase kinetic inhibition Kii constant was reported.; outline: as §1

With `COc1c(O)cc(C(=O)O)cc1[N+](=O)[O-]` the Kis [1] was 50.2 µM, the Kii [2] was 247 µM and the inhibition pattern [3] was “Noncompetitive kinetics”.
For `COc1c(O)cc(C(=O)O)cc1I`, the inhibition [4] was “inactive”.
With `COc1c(O)cc(C(=O)O)cc1Br` the inhibition [5] was “Competitive kinetics” and the Kis [1] was 340 µM.
In the case of `CCOC(=S)Sc1cc(C=O)cc(O)c1OC`, the Kii [6] is reported as 272 µM, the inhibition pattern [3] is reported as “Noncompetitive kinetics” and the Kis [7] is reported as 885 µM.
In the case of `COc1c(O)cc(C(=O)O)cc1N(C)C`, the inhibition [4] is reported as “inactive”.
In the case of `COc1c(O)cc(C=O)cc1[N+](=O)[O-]`, the inhibition [5] is reported as “Competitive kinetics” and the Kis [8] is reported as 0.7 µM.
In the case of `COc1c(O)cc(C=O)cc1F`, the inhibition [3] is reported as “Noncompetitive kinetics”, the Kis [8] is reported as 56.9 µM and the Kii [9] is reported as 48.4 µM.
For `COc1ccc(C(=O)O)cc1O`, the inhibition [4] was “inactive”.
`COc1c(N)cc(C(=O)O)cc1O` was tested, and the inhibition [4] was “inactive”.
`COc1c(O)cc(C=O)cc1I` was tested, and the inhibition pattern [3] was “Noncompetitive kinetics”, the Kis [8] was 111 µM and the Kii [9] was 56.6 µM.
With `COc1c(O)cc(C=O)cc1Cl` the inhibition pattern [3] was “Noncompetitive kinetics”, the Kis [8] was 31.6 µM and the Kii [9] was 10.8 µM.
With `COc1c(O)cc(C=O)cc1O` the inhibition pattern [3] was “Noncompetitive kinetics”, the Kis [8] was 9.98 µM and the Kii [9] was 16.1 µM.
With `COc1cc(C(=O)O)cc(O)c1OC` the Kis [1] was 999 µM, the Kii [2] was 521 µM and the inhibition pattern [3] was “Noncompetitive kinetics”.
`COc1c(O)cc(C=O)cc1Br` was tested, and the inhibition pattern [3] was “Noncompetitive kinetics”, the Kis [8] was 31.8 µM and the Kii [9] was 16.5 µM.
`COc1ccc(C=O)cc1O` was tested, and the inhibition [4] was “inactive”.
`COc1c(O)cc(C(=O)O)cc1C#N` was tested, and the Kis [1] was 589 µM, the Kii [2] was 571 µM and the inhibition pattern [3] was “Noncompetitive kinetics”.
For `COc1c(O)cc(C(=O)O)cc1Cl`, the inhibition [5] was “Competitive kinetics” and the Kis [1] was 394 µM.
